Reference: ChEMBL document CHEMBL1145196, “Medicinal chemistry driven approaches toward novel and selective serotonin 5-HT6 receptor ligands” (J Med Chem, 2005)

Assays:
[1] = target: T1, 5-hydroxytryptamine receptor 6 (Homo sapiens, UniProt P50406); experiment: Binding affinity for human 5-hydroxytryptamine 6 receptor
[2] = target: T1, 5-hydroxytryptamine receptor 6; experiment: Partial agonist activity against cAMP accumulation in C6 cells expressing 5-hydroxytryptamine 6 receptor; assay type: functional, cell-based; settings: Rattus norvegicus, filed as partial agonist
[3] = target: T1, 5-hydroxytryptamine receptor 6; experiment: Inhibition of [3H]LSD binding to human 5-hydroxytryptamine 6 receptor expressed in HEK293 cells; assay type: cell-based
How it was run: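 Bound ligand collected on polyethylenimine-pretreated glass fiber filters, washed with 50 mM Tris Cl pH 7.4, counted by liquid scintillation. Nonspecific binding defined with 100 µM serotonin. Competition data fitted by LIGAND; triplicate determinations per point.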

[4] = target: T1, 5-hydroxytryptamine receptor 6; experiment: Antagonist activity against cAMP accumulation in C6 cells expressing 5-hydroxytryptamine 6 receptor; assay type: functional, cell-based; settings: Rattus norvegicus, filed as antagonist
How it was run: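 C6 cells detached with trypsin 2 h before assay, seeded ~50 000 cells/well. Compounds added with or without forskolin for 30 min. Data are means of at least three separate experiments.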

[5] = target: T1, 5-hydroxytryptamine receptor 6; experiment: Agonist activity against cAMP accumulation in C6 cells expressing 5-hydroxytryptamine 6 receptor; assay type: functional, cell-based; settings: Rattus norvegicus, filed as agonist

T1 sequence (P50406 whole entry): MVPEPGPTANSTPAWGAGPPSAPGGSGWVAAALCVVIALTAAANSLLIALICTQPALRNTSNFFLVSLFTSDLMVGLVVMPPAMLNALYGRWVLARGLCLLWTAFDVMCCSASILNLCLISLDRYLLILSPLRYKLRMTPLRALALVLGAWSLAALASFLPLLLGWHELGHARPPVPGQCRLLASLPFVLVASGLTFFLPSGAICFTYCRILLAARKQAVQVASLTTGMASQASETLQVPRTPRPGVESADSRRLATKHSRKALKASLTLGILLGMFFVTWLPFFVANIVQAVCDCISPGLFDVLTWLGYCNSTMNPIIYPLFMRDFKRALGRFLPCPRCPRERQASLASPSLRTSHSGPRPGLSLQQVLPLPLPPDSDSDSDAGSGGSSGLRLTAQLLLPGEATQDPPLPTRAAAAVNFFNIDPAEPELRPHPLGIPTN

Row | SMILES | Ki [3] | Activity [4] | also measured
1 | CN1CCN(C2Cc3ccccc3Sc3ccc(Cl)cc32)CC1 (centres undefined) [CLOROTEPINE] |  |  | Ki [1]: < 50 nM
2 | CCN(CC)CCc1c[nH]c2ccc(NS(=O)(=O)c3cccc4c(Cl)cccc34)cc12 | 3.3 nM |  | Activity [2]: Partial agonist
3 | Cc1cccc2c1N(C1CCN(S(=O)(=O)c3csc4ccccc34)CC1)C(=O)OC2 | 124 nM | Antagonist | 
4 | Cc1c(S(=O)(=O)Nc2ccc3cc(C)n(CCN(C)C)c3c2)sc2ccc(Cl)cc12 | > 1000 nM |  | 
5 | Cc1c(S(=O)(=O)Nc2ccc3[nH]cc(CN(C)C)c3c2)sc2ccc(Cl)cc12 | 5.3 nM | Antagonist | 
6 | CCN(CC)CCn1ccc2cc(NS(=O)(=O)c3cccc4ccccc34)ccc21 | 116 nM | Antagonist | 
7 | Cc1c(S(=O)(=O)Nc2ccc3[nH]cc(CCN4CCCC4)c3c2)sc2ccc(Cl)cc12 | 4 nM |  | Activity [2]: Partial agonist
8 | CN1CC=C(c2cn(S(=O)(=O)c3cccc4ccccc34)c3ccc(F)cc23)CC1 |  |  | Ki [1]: < 50 nM
9 | O=S(=O)(Nc1ccc2[nH]cc(CCN3CCOCC3)c2c1)c1cccc2ccccc12 | 163 nM | Antagonist | 
10 | O=S(=O)(CCc1cccc2ccccc12)Nc1ccc2ccn(CCN3CCCC3)c2c1 | 195 nM | Antagonist | 
11 | CN(C)C(=O)C(=O)c1c[nH]c2ccc(NS(=O)(=O)c3c(Cl)nc4sccn34)cc12 |  | Antagonist | 
12 | Cc1cc2cc(NS(=O)(=O)c3ccc4ccccc4c3)ccc2n1CCN(C)C | 85.8 nM | Antagonist | 
13 | Cc1cccc2c1N(C1CCN(S(=O)(=O)c3cccc4cccnc34)CC1)C(=O)OC2 |  | Antagonist | 
14 | Cc1c(S(=O)(=O)Nc2ccc3[nH]cc(CCN4CCOCC4)c3c2)sc2ccc(Cl)cc12 | 15.1 nM | Antagonist | 
15 | CN(C)CCn1ccc2ccc(NS(=O)(=O)c3ccc4ccccc4c3)cc21 |  | Antagonist | 
16 | CN1CCC(c2c[nH]c3ccc(NS(=O)(=O)c4cccc5ccccc45)cc23)CC1 |  | Antagonist | 
17 | O=S(=O)(Nc1ccc2ccn(CCN3CCCC3)c2c1)c1c(Cl)nc2sccn12 | 52.2 nM | Antagonist | 
18 | CCCN(CCC)CCc1c[nH]c2ccc(NS(=O)(=O)c3sc4ccc(Cl)cc4c3C)cc12 | 0.5 nM |  | Activity [2]: Partial agonist
19 | CCN(CC)CCn1ccc2cc(NS(=O)(=O)c3ccc4ccccc4c3)ccc21 | 140 nM | Antagonist | 
20 | O=S(=O)(Nc1ccc2[nH]cc(CCN3CCCC3)c2c1)c1cccc2ccccc12 | 4.5 nM | Antagonist | 
21 | CCN(CC)CCc1c[nH]c2ccc(NS(=O)(=O)c3cc(Cl)cc(Cl)c3)cc12 |  |  | Activity [2]: Partial agonist
22 | CC(C)C[C@H]1C(=O)N2CCC[C@H]2[C@]2(O)O[C@](NC(=O)[C@@H]3C=C4c5cccc6[nH]c(Br)c(c56)C[C@H]4N(C)C3)(C(C)C)C(=O)N12 [BROMOCRIPTINE] |  |  | Ki [1]: < 50 nM
23 | O=S(=O)(Nc1ccc2c(ccn2CCN2CCCC2)c1)c1c(Cl)nc2sccn12 | 9.8 nM | Antagonist | 

Row | SMILES | Ki [3] | Activity [4] | also measured
24 | O=S(=O)(Nc1ccc2[nH]cc(CCN3CCOCC3)c2c1)c1ccc2ccccc2c1 | 132 nM | Antagonist | 
25 | CCN(CC)C(=O)C(=O)c1c[nH]c2ccc(NS(=O)(=O)c3c(Cl)nc4sccn34)cc12 |  | Antagonist | 
26 | CCCN(CCC)CCc1c[nH]c2ccc(NS(=O)(=O)c3ccc4ccccc4c3)cc12 | 3.9 nM |  | Activity [2]: Partial agonist
27 | Cc1cc2cc(NS(=O)(=O)c3cccc4ccccc34)ccc2n1CCN(C)C | 124 nM | Antagonist | 
28 | CN1CCC(c2c[nH]c3ccc(NS(=O)(=O)c4cccc5c(Cl)cccc45)cc23)CC1 | 9.6 nM | Antagonist | 
29 | CCN(CC)CCc1c[nH]c2ccc(NS(=O)(=O)c3ccc4ccccc4c3)cc12 | 40.8 nM |  | 
30 | CCCCN(CCCC)CCc1c[nH]c2ccc(NS(=O)(=O)c3cccc4ccccc34)cc12 | 7.2 nM | Antagonist | 
31 | Cc1c(S(=O)(=O)Nc2ccc3ccn(CCN(C)C)c3c2)sc2ccc(Cl)cc12 |  |  | Activity [2]: Partial agonist
32 | COc1ccc(OC)c(S(=O)(=O)N2CCC(N3C(=O)OCc4cccc(C)c43)CC2)c1 | 131 nM | Antagonist | 
33 | O=C1OCc2ccccc2N1C1CCN(S(=O)(=O)c2cccc3cccnc23)CC1 |  | Antagonist | 
34 | Cc1cccc2c1N(C1CCN(S(=O)(=O)c3cccc4c(N(C)C)cccc34)CC1)C(=O)OC2 | 336 nM | Antagonist | 
35 | Cc1c(S(=O)(=O)Nc2ccc3[nH]cc(C4CCN(C)CC4)c3c2)sc2ccc(Cl)cc12 | 1 nM | Antagonist | 
36 | O=S(=O)(Nc1ccc2ccn(CCN3CCCC3)c2c1)c1cccc2ccccc12 | 18.6 nM | Antagonist | 
37 | O=S(=O)(Nc1ccc2[nH]cc(CCN3CCCC3)c2c1)c1ccc2ccccc2c1 | 4.3 nM |  | Activity [2]: Partial agonist
38 | CN(C)CCn1ccc2c(NS(=O)(=O)c3ccc4ccccc4c3)cccc21 | 14.9 nM | Antagonist | 
39 | Cc1c(S(=O)(=O)Nc2ccc3[nH]cc(C(=O)C(=O)N(C)C)c3c2)sc2ccc(Cl)cc12 | > 1000 nM |  | 
40 | CN(C)CCn1ccc2cc(NS(=O)(=O)c3ccc4ccccc4c3)ccc21 | 57.7 nM | Antagonist | 
41 | COc1ccc2c(c1)c(CCN(C)C)cn2S(=O)(=O)c1ccccc1 |  |  | Ki [1]: < 50 nM
42 | Cc1c(S(=O)(=O)Nc2ccc3ccn(CCN4CCCC4)c3c2)sc2ccc(Cl)cc12 | 109 nM | Antagonist | 
43 | O=S(=O)(Nc1ccc2ccn(CCN3CCCC3)c2c1)c1ccc2ccccc2c1 | 101 nM | Antagonist | 
44 | CNc1cc(NS(=O)(=O)c2ccc(N)cc2)cc(NC)n1 | 14.8 nM |  | 
45 | CN(C)CCc1c[nH]c2ccc(NS(=O)(=O)c3cccc4ccccc34)cc12 | 0.8 nM |  | Activity [2]: Partial agonist
46 | CCN(CC)C(=O)C(=O)c1c[nH]c2ccc(NS(=O)(=O)c3cccc4ccccc34)cc12 | > 1000 nM |  | 

Row | SMILES | Ki [3] | Activity [4] | also measured
47 | CN(C)CCc1c[nH]c2ccc(NS(=O)(=O)c3ccc4c(Cl)cccc4c3)cc12 | 0.2 nM | Antagonist | 
48 | CCc1[nH]c2ccc(OC)cc2c1CCN(C)C |  |  | Ki [1]: < 50 nM
49 | CCN(CC)C(=O)C(=O)c1c[nH]c2ccc(NS(=O)(=O)c3cccc4cccnc34)cc12 | > 1000 nM |  | 
50 | O=C1OCc2ccccc2N1C1CCN(S(=O)(=O)c2cccc3ccccc23)CC1 |  | Antagonist | 
51 | CCN(CC)CCn1ccc2cc(NS(=O)(=O)c3c(Cl)nc4sccn34)ccc21 | 97.3 nM | Antagonist | 
52 | Cc1c(S(=O)(=O)Nc2cccc3c2cc(C)n3CCN(C)C)sc2ccc(Cl)cc12 | 57.7 nM | Antagonist | 
53 | CN(C)CCc1c[nH]c2ccc(NS(=O)(=O)c3ccc(-c4ccccc4)cc3)cc12 | 0.4 nM |  | Activity [5]: Agonist
54 | CCN(CC)CCc1c[nH]c2ccc(NS(=O)(=O)c3ccc(-c4ccccc4)cc3)cc12 |  |  | Activity [5]: Agonist
55 | Cc1cc2cc(NS(=O)(=O)c3c(Cl)nc4sccn34)ccc2n1CCN(C)C | 74.6 nM | Antagonist | 
56 | Cc1c(S(=O)(=O)Nc2ccc3[nH]cc(CCN(C)C)c3c2)sc2ccc(Cl)cc12 | 0.1 nM |  | Activity [5]: Agonist
57 | O=C1OCc2ccccc2N1C1CCN(S(=O)(=O)c2csc3ccccc23)CC1 | 126 nM | Antagonist | 
58 | CN(C)CCn1ccc2c(NS(=O)(=O)c3cccc4ccccc34)cccc21 | 64.7 nM | Antagonist | 
59 | CN(C)CCn1ccc2cc(NS(=O)(=O)c3c(Cl)nc4sccn34)ccc21 |  | Antagonist | 
60 | CN1CCN(C2=Nc3ccccc3Oc3ccc(Cl)cc32)CC1 [LOXAPINE] |  |  | Ki [1]: < 50 nM
61 | O=S(=O)(Nc1ccc2c(ccn2CCCN2CCCCC2)c1)c1c(Cl)nc2sccn12 | > 1000 nM |  | 
62 | CNc1cc(NS(=O)(=O)c2ccc(N)cc2)nc(NC)n1 | 44.7 nM |  | 
63 | CN(C)CCc1c[nH]c2ccc(NS(=O)(=O)c3c(Cl)nc4sccn34)cc12 |  |  | Activity [2]: Partial agonist
64 | CCN(CC)CCCc1c[nH]c2ccc(NS(=O)(=O)c3ccc4ccccc4c3)cc12 | 163 nM | Antagonist | 
65 | CN(C)CCn1ccc2cc(NS(=O)(=O)Cc3ccccc3)ccc21 | > 1000 nM |  | 
66 | OCCN1CCN(CCCN2c3ccccc3Sc3ccc(C(F)(F)F)cc32)CC1 [FLUPHENAZINE] |  |  | Ki [1]: < 50 nM
67 | O=S(=O)(Nc1ccc2c(ccn2CCN2CCCCC2)c1)c1c(Cl)nc2sccn12 | 31.4 nM | Antagonist | 
68 | COc1ccc(Br)cc1S(=O)(=O)N1CCC(N2C(=O)OCc3cccc(C)c32)CC1 | > 1000 nM |  | 
69 | CCN(CC)CCc1c[nH]c2ccc(NS(=O)(=O)c3sc4ccc(Cl)cc4c3C)cc12 | 0.3 nM |  | Activity [5]: Agonist
